A selection: hits, their analogues and other compounds. The true share with any hit is near 3.7%.
Arbovirus anti = antivirals against arbovirus infection, primary screen, cell-based, full library, 10K replicate subset; AID 1251, 2008; 0.37% of 200,000 active; inhibition, % at 10 µM; arbovirus infection cell-based antiviral screen; in the data active = inhibition above about 30%
KCC2 mod = KCC2 cotransporter modulators, thallium flux, primary screen, cell-based, HEK293 KCC2, FluoZin-2 fluorescence, MLSMR | AID 1456, 2008 | 2.2% of 190,000 active | B-score of Tl+ flux slope (higher = more flux/activation; lower = inhibition) at 10 µM | KCC2 cells, thallium flux FluoZin-2 fluorescence;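 active = thallium flux slope and its plate-corrected score both differing from the plate sample mean at a set confidence after two filtering rounds, in either direction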;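 also: slope of fluorescence scaled to starting intensity during 10 to 20 s after thallium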
PKD1 kinase inh = inhibitors of human PKD1 kinase, biochemical, fluorescence polarization | Serine/threonine-protein kinase D1 (Homo sapiens), Q15139 | PKD1 kinase fluorescence polarization assay | inhibition, % (no concentration beside the values) | 0.056% of 200,000 active | AID 797, 2007; in the data active = inhibition above about 50%
Target sequence (Q15139 whole entry, looked up): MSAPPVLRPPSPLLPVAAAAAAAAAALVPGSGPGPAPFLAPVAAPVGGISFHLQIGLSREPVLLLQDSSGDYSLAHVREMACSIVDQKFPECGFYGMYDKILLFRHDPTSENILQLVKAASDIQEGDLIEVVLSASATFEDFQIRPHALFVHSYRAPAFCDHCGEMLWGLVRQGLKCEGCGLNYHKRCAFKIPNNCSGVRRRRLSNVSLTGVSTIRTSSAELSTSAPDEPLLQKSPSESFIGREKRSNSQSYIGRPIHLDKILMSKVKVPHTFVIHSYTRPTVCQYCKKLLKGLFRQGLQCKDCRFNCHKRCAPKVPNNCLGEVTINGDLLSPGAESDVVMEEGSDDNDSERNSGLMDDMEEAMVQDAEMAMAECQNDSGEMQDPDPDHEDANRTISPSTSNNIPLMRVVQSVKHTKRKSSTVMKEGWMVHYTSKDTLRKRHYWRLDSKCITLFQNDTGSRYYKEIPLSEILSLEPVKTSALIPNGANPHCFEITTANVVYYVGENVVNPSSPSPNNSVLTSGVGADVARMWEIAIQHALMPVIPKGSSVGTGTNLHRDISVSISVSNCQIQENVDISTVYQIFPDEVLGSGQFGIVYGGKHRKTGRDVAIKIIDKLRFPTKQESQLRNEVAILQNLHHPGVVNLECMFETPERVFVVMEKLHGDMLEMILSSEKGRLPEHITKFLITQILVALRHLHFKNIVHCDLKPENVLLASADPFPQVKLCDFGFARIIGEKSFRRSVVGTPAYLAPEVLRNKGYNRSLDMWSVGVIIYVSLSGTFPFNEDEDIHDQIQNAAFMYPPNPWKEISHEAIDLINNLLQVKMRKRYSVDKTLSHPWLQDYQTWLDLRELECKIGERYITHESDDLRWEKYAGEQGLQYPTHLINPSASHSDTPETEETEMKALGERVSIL
Calpain2 inh = inhibitors of pig calpain II, primary screen, biochemical, fluorogenic peptide substrate, 1536-well; 0.37% of 220,000 active; AID 1236, 2008; inhibition, % at 16 µM; purified calpain II, 30 min;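 active = inhibition above about 50%, limit read from the data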
ROMK mod = ROMK potassium channel modulators, primary screen, cell-based, thallium flux, MLSMR library; B-score at 10 µM; 2% of 130,000 active; AID 1918, 2009; Tet-inducible ROMK, thallium flux fluorescence; actives lie on both sides; ATP-sensitive inward rectifier potassium channel 1 (Homo sapiens), P48048;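 active = signal ratio slope over the read window, or its plate-corrected B-score, at least 3 SD from the plate mean, either direction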;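 also: B-score of the F/F0 ratio slope over 7 to 12 s after thallium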
MDM2 E3 inh = MDM2-luciferase reporter signal enhancers, primary screen, MDM2 E3 ligase inhibitor project, cell-based, luminescence, 1536-well; E3 ubiquitin-protein ligase Mdm2 (Homo sapiens), Q00987; cell-based MDM2 ubiquitination luciferase reporter, 2 h; 0 = plate control, 100 = twice control, blank-subtracted; signal enhancement, % at 5 µM; 0.11% of 210,000 active; AID 1230, 2008;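 active = signal enhancement of 30% or more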;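 also: luminescence tracks abundance of the self-degrading MDM2-luciferase fusion protein; higher signal means inhibition of MDM2 E3 ligase activity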
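System: stable MDM2–luciferase fusion reporter cells / Input: 2000 cells seeded into each well / Schedule: 4 h settle plus 2 h compound, 37 °C / Compound: single-point 5 µM / Buffer or medium: cells held in DMEM / Benchmarks: control and blank well means / Evaluation: percent signal gain over controls, blank-subtracted / Measured by: luciferase luminescence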
KCC2 secondary = KCC2 modulators in sodium-free buffer, confirmation, cell-based, HEK293 KCC2, thallium flux, secondary assay | shares compounds with KCC2 mod | FluoZin2 fluorescence; active compounds read high | normalised thallium flux (F/F0 slope) at 10 µM | 15% of 3,700 active | AID 1713, 2009;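 active = thallium flux slope above the same plate's solvent-only control mean plus 3 SD; inconclusive = the two replicate wells disagree; inactive = no significant difference from solvent-only control wells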
KCC2 bumet counter = thallium flux persisting under bumetanide in KCC2 cells, confirmation, counter-screen for KCC2 modulator project, cell-based, HEK293 KCC2, FluoZin2, secondary assay 3; shares compounds with KCC2 mod; HEK293-KCC2 + bumetanide/ouabain; active compounds read high; normalized thallium flux at 10 µM; 49% of 3,700 active; AID 1714, 2009;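 active = thallium entry rate above the same plate's blocked-transporter control wells by more than 3 SD; inconclusive = the two repeat wells disagree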;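 also: raw slope of fluorescence over initial fluorescence between 10 and 20 s after thallium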
KCC2 secondary2 = KCC2 modulators without ouabain present, confirmation, cell-based, HEK293 KCC2, thallium flux, FluoZin2, secondary assay 2; shares compounds with KCC2 mod; thallium flux FluoZin2 fluorescence; actives lie on both sides; F/F0 rise rate, 10–20 s post-thallium; normalized thallium flux at 10 µM; 23% of 3,700 active; AID 1715, 2009;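 active = thallium flux slope more than 3 SD above or below the plate's solvent-only control mean, mostly below; inconclusive = the two repeat wells disagreed; inactive = no significant shift from solvent-only controls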;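 also: raw slope with 0.1% DMSO as baseline and bumetanide as block control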
HEK293 Tl flux = thallium flux modulation in parental HEK cells, confirmation, counter-screen for KCC2 modulator project, cell-based, counterscreen 1. shares compounds with KCC2 mod. HEK293 parental cells, thallium flux FluoZin2, ouabain; baseline-ratio fluorescence slope, 10–20 s after thallium. thallium flux rate (normalised fluorescence) at 10 µM. 46% of 3,700 active. AID 1716, 2009;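 active = thallium flux rate significantly above the same plate's solvent-only control wells, beyond their mean plus 3 SD; inconclusive = the two replicate wells gave conflicting results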
KCC2 retest ouab = KCC2 inhibitors and activators, ouabain retest, confirmation, HEK-KCC2 cells; shares compounds with KCC2 mod; HEK293-KCC2, thallium flux FluoZin2 fluorescence; bidirectional: low = inhibitor, high = activator; raw Tl+ flux slope (below DMSO = inhibition, above = activation) at 10 µM; 48% of 3,700 active;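 active = thallium flux slope beyond 3 SD from same-plate DMSO control mean in most replicates, usually higher, sometimes lower; inconclusive = repeat tests gave conflicting results; inactive = no significant difference from controls in most replicates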;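 also: slope of initial-normalized fluorescence between seconds 10 and 20 after thallium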
HEK counter2 = native HEK Tl+ uptake effects, second counter-screen – HEK cells, counterscreen 2, counter-screen for KCC2 modulator project, confirmation; AID 1718, 2009; HEK293 parental, thallium flux FluoZin-2 fluorescence slope; 33% of 3,700 active; shares compounds with KCC2 mod; thallium flux slope at 10 µM;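 active = thallium flux slope above the same plate's solvent-control mean plus 3 SD in both duplicate wells; inconclusive = duplicate wells that disagreed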;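 also: run without ouabain in cells lacking the KCC2 cotransporter; slope of fluorescence scaled to its starting value between 10 and 20 s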
Numbers without * were called inactive; ? = inconclusive; . = no result shown.

SMILES	Arbovirus anti	KCC2 mod	PKD1 kinase inh	Calpain2 inh	ROMK mod	MDM2 E3 inh	KCC2 secondary	KCC2 bumet counter	KCC2 secondary2	HEK293 Tl flux	KCC2 retest ouab	HEK counter2
Oc1ccccc1/C=N/Nc1nc2ccccc2o1	.	7.2*	.	-14.7	0.366	-18.0	0.00642	0.0124*	0.0341	0.012*	?	0.016*
Cn1nccc1C(=O)OCC(=O)Nc1nc(-c2ccccc2)cs1	0.6	-5.33*	-1.3	-27.0	.	-19.2	0.0159	0.00492	0.0222*	0.00761	0.0149	0.0105
CCOC(=O)c1c(C)[nH]c(N=Nc2ccccc2)c1C	2.2	5.25*	-10.6	25.3	.	.	0.0103	0.00975*	0.0358	0.00913*	?	?
Cc1c(-n2c(SCC(=O)O)nnc2-c2ccccc2Cl)c(=O)n(-c2ccccc2)n1C	-4.7	0.0455	-3.6	7.4	.	5.4	0.00911	0.00539	0.0318	0.00757	0.0202	?
Cc1ccc(C)n1NC(=O)c1ccccc1	3.7	-5.84*	-0.5	-16.9	.	-86.6	0.00843	?	0.0335	0.00791	0.0217	0.0107
Cn1nnnc1SCC1=C(C(=O)O)N2C(=O)[C@@H](NC(=O)[C@H](O)c3ccccc3)[C@H]2SC1	8.8	-0.779	0.8	16.3	0.298	.	.	.	.	.	.	.
CCOC(=O)c1c(-c2ccc(F)cc2)csc1/N=C/N(C)C	-6.8	-1.34	1.3	0.9	-0.111	-5.2	.	.	.	.	.	.
CN(c1cccc(NC(=O)CN(c2cccc(Cl)c2)S(=O)(=O)c2ccccc2)c1)S(C)(=O)=O	7.9	-2.86	-6.7	10.7	.	-11.2	.	.	.	.	.	.
COc1ccc(C(=O)Nc2cc(Cl)ccc2OC(=O)c2ccc(OC)cc2)cc1	16.6	-0.0172	-0.3	-12.5	.	-12.2	.	.	.	.	.	.
CCN(CC)CC#CCC(O)(c1ccccc1)C1CCCCC1 (stereo unspecified)	-7.5	-0.684	-5.2	-13.5	-2.57	.	.	.	.	.	.	.
O=[N+]([O-])c1cc(Cl)c(O)c2ncccc12	-21.2	4.53*	1.3	46.6	-1.84	-3.2	0.0133*	0.0161*	0.0319	0.0105*	?	?
Cc1cc(C)nc(SCc2ccc(C(=O)N/N=C/c3ccncc3)cc2)n1	-2.4	0.321	5.4	-28.2	1.54	2.4	.	.	.	.	.	.
CCOC(=O)Cc1csc(NC(=S)NC(=O)CC(C)C)n1	-2.6	8.79*	-12.9	35.6	-0.14	6.8	?	0.0403*	0.0301	0.0139*	0.0358*	0.0111*
CCOC(=O)c1ccc(NC(=O)c2ccccc2[N+](=O)[O-])cc1	-10.5	-1.84	-15.2	5.2	.	-0.5	.	.	.	.	.	.
CNC(=S)N/N=C/c1c(Cl)cccc1Cl	9.1	5.38*	5.1	27.4	-0.0903	-85.9	0.00668	0.014*	0.0295	0.0156*	0.0226	0.0134*
CC(C)c1onc(C(=O)NCCc2ccccc2)c1[N+](=O)[O-]	4.2	-5.23*	3.2	-11.2	-0.032	-9.1	0.0053	0.00495	0.0246*	0.00785	?	0.0104
Cc1nnc(NC(=O)c2ccc(S(=O)(=O)N(C)Cc3ccccc3)cc2)o1	-14.0	.	-9.7	11.9	0.257	-18.4	.	.	.	.	.	.
Cc1ccccc1N(C(=O)Cn1nnc(-c2cccs2)n1)C(C(=O)NCCC(C)C)c1ccco1 (stereo unspecified)	4.0	0.141	-4.3	28.6	.	12.8	.	.	.	.	.	.
CC1CCCN(C(=O)c2ccc3c(=O)n(C4CCCC4)c(=S)[nH]c3c2)C1 (stereo unspecified)	-3.2	15.5*	-4.4	4.6	-0.655	-42.3	0.0107	0.0248*	?	0.0224*	?	0.011
Cc1ccc(-n2nnnc2-c2ccccc2)cc1	-12.2	0.0288	-7.4	40.1	0.341	-11.4	.	.	.	.	.	.
Cc1ccc(/C=N/n2c(-c3ccc(Cl)cc3)n[nH]c2=S)s1	-10.8	10.4*	-8.3	-2.6	0.802	-2.6	0.00806	0.0121*	0.031	0.0161*	?	0.0151*
C=CCN1CCc2c(cc(O)c(O)c2Cl)C(c2ccccc2)C1 (stereo unspecified)	.	-2.99*	.	-18.6	.	-7.0	0.0062	0.00527	0.0287	0.00784	0.0184	0.0106
COc1ccccc1CNC(=O)CSc1ccc(-c2cccs2)nn1	13.6	-4.26*	-11.6	-11.9	-0.0737	-5.6	0.00628	0.00568	0.0328	0.00407	0.0154*	0.0112
C/C(=N/NC(=S)Nc1cccc(C)c1)c1cccc([N+](=O)[O-])c1	17.8	30*	-0.6	20.0	-1.06	-15.2	0.00873	0.0367*	?	0.0366*	0.0359*	0.0272*
COC(=O)N=Nc1c(O)n(Cc2ccccc2)c2ccccc12	.	0.373	.	18.2	-0.546	2.8	.	.	.	.	.	.
SMILES	Arbovirus anti	KCC2 mod	PKD1 kinase inh	Calpain2 inh	ROMK mod	MDM2 E3 inh	KCC2 secondary	KCC2 bumet counter	KCC2 secondary2	HEK293 Tl flux	KCC2 retest ouab	HEK counter2
Cc1cc(C)n(C(=O)Cn2nc([N+](=O)[O-])c(Br)c2C)n1	8.6	0.745	-1.4	-9.7	0.658	-1.0	.	.	.	.	.	.
Cc1cccc(-n2c(SCc3ccc(C#N)cc3)nnc2-c2c[nH]c3ccccc23)c1	2.0	-0.21	-10.5	-66.2	0.405	-0.6	.	.	.	.	.	.
Cc1ccc(NC(=O)C(OC(=O)c2ccc(C=O)cc2)c2ccccc2)cc1Cl (stereo unspecified)	0.4	1.28	-6.2	-66.8	.	-19.0	.	.	.	.	.	.
CN(C)C(=O)COC(=O)c1cccc(CN2C(=O)c3ccccc3C2=O)c1	8.3	-0.264	-2.4	43.9	0.406	-3.8	.	.	.	.	.	.
Cc1ccc(OCc2n[nH]c(=S)n2C2CCCCC2)cc1	-11.5	12.8*	1.2	60.6*	1.24	-9.9	?	0.0429*	0.0445*	0.0265*	0.0423*	0.0298*
S=c1[nH]nc(-c2ccccc2)n1/N=C/c1cccs1	1.9	.	-4.7	-14.6	.	-1.8	0.00563	0.04*	0.0428*	0.0246*	0.0369*	0.0265*
